Assay results of several laboratories.
Protocols differ between the studies behind these lines.
Target: Protein-tyrosine kinase 2-beta (PTK2B, Homo sapiens, UniProt Q14289)

| Compound | assay | setting | remaining binding [%] |
| --- | --- | --- | --- |
| CC1CCCN1c1nccc(-c2cnn3ncccc23)n1 (stereo not drawn) | binding | 1 µM | 100 |
| CC(C)CC(=O)N1CCc2nc(-c3ccc(Br)cc3)nc(N(C)Cc3ccccc3)c2C1 | cell-free assay, competition with immobilised ligand | 0.1 µM | 100 |
| O=C(NCCCN1CCOCC1)c1ccc(Nc2ncc(Cl)c(-c3ccc(Cl)s3)n2)cc1 | binding, competition with immobilised ligand | 1 µM | 41 |
| O=C(O)[C@H]1[C@H](Cn2nnc3ccccc3c2=O)CC[C@@H]1C(=O)c1ccc(OCCC2CCOCC2)cc1 | cell-free assay, competition with immobilised ligand | 1 µM | 75 |
| O=C(c1ccc(Nc2ncc(Cl)c(-c3cc4ccccc4s3)n2)cc1)N1CCC(N2CCCC2)CC1 | binding, competition with immobilised ligand | 1 µM | 40 |
| CN(C)c1nccc(-c2cnn3ncccc23)n1 | binding | 1 µM | 87 |
| COc1cnc(Nc2cccc(S(N)(=O)=O)c2)nc1N1CCN(c2ccccc2)C(=O)C1 | binding, competition with immobilised ligand | 1 µM | 100 |
| O=C(NCC1CCOCC1)c1n[nH]cc1NC(=O)c1c(F)cccc1F | binding, competition with immobilised ligand | 1 µM | 100 |
| CN(c1nccc(-c2cnn3ncccc23)n1)C1CC1 | binding | 1 µM | 100 |
| Cn1cc(Cl)c2c(Oc3c(F)cc(Nc4cc(Cl)nc(N)n4)cc3F)ccnc21 | cell-free assay, competition with immobilised ligand | 0.1 µM | 100 |
| C[C@H]1CCN(c2nccc(-c3cnn4ncccc34)n2)C1 | binding | 1 µM | 100 |
| CCN1CCN(Cc2ccc(C(=O)Nc3ccc(C)c(Oc4ccc5c(c4)CC(=O)N5)c3)cc2C(F)(F)F)CC1 | binding, competition with immobilised ligand | 1 µM | 49 |
| FC(F)(F)Oc1cccc(-c2cnc3ccc(-c4ccncc4)nn23)c1 | cell-free assay, competition with immobilised ligand | 5 µM | 76 |
| N[C@@H]1CCN(c2nccc(-c3cnn4ncccc34)n2)C1 | binding | 1 µM | 100 |
| c1cncc(-c2cccc(Nc3nccc(NC4CCCCC4)n3)c2)c1 | binding, competition with immobilised ligand | 10 µM | 63 |
| Nc1cnc(N2CCc3cc(S(=O)(=O)Nc4c(F)cc(Cl)cc4F)cc(N4CCCC4=O)c32)nc1 | cell-free assay, competition with immobilised ligand | 1 µM | 100 |
| O=C(c1ccc(Nc2ncc(Cl)c(-c3ccc(Cl)s3)n2)cc1)N1CCC(N2CCCC2)CC1 | binding, competition with immobilised ligand | 1 µM | 49 |
| Cc1c[nH]c2nccc(Oc3c(F)cc(Nc4cc(Cl)nc(N)n4)cc3F)c12 | cell-free assay, competition with immobilised ligand | 0.1 µM | 90 |
| Nc1ncc2c(n1)-c1c([nH]c3ccc(C#CC4CC4)cc13)CCCC2 | binding, competition with immobilised ligand | 1 µM | 98 |
| CN(C)c1nccc(-c2cnc3ncccn23)n1 | binding | 1 µM | 92 |
| NS(=O)(=O)c1cc(NC(=O)C2(c3ccccc3Cl)CC2)ccc1Oc1cccc(Cl)c1 | cell-free assay, competition with immobilised ligand | 1 µM | 91 |
